Measured values collected from several papers.
Lines come from different studies, so protocols differ.
EGFR: Epidermal growth factor receptor (EGFR, Homo sapiens, UniProt P00533)
DRD2: D(2) dopamine receptor (DRD2, Homo sapiens, UniProt P14416)
MTOR: Serine/threonine-protein kinase mTOR (MTOR, Homo sapiens, UniProt P42345)

For `CC(C)[C@@H]1NC(=O)CCNC(=O)CCNC(=O)[C@H](Cc2ccc(O)cc2)NC(=O)[C@H](Cc2ccc(O)cc2)NC(=O)[C@H](Cc2ccccc2)NC(=O)[C@@H](Cc2ccc(O)cc2)NC(=O)CSC[C@@H](C(=O)NCC(N)=O)NC(=O)CCNC(=O)[C@H](CCCNC(=N)N)NC(=O)[C@H](CCCNC(=N)N)NC(=O)[C@H](Cc2ccc(O)cc2)NC(=O)[C@H](C(C)C)NC(=O)[C@H](C(C)C)NC(=O)[C@H](CC(N)=O)NC1=O`, the Kd was 1690 nM (EGFR; binding; SPR).
`CCCC[C@@H](NC(=O)[C@@H](N)Cc1c(C)cc(O)cc1C)C(=O)NCC(=O)N[C@@H](Cc1ccc(F)cc1)C(=O)N(C)CCC[C@@]1(c2ccc(F)cc2)OCc2cc(C#N)ccc21` has a Ki of 2700 nM (DRD2; ligand displacement; radioligand).
With `COCCCN1CCN(c2ccccc2OC)CC1` the Ki was 180 nM (DRD2; ligand displacement; radioligand).
With `OC(c1ccc(F)cc1)C(F)(F)CCN1CCC(O)(c2ccc(Cl)cc2)CC1` (racemic) the Ki was 1960 nM (DRD2; cell-free assay; radioligand).
With `CC(C)[C@@H]1NC(=O)[C@H](CCCNC(=N)N)NC(=O)[C@H](Cc2ccc(O)cc2)NC(=O)[C@H](C(C)C)NC(=O)[C@H](C(C)C)NC(=O)[C@H](CCCNC(=N)N)NC(=O)[C@H](CC(=O)O)NC(=O)[C@H](CC(=O)O)NC(=O)CCNC(=O)[C@H](Cc2ccc(O)cc2)NC(=O)[C@H](Cc2ccc(O)cc2)NC(=O)[C@H](Cc2ccccc2)NC(=O)[C@@H](Cc2ccc(O)cc2)NC(=O)CSC[C@@H](C(=O)NCC(N)=O)NC(=O)CCNC1=O` the Kd was 632 nM (EGFR; binding; SPR).
`Cc1cc(O)cc(C)c1C[C@H](N)C(=O)N[C@H](C)C(=O)NCC(=O)N[C@@H](Cc1ccc(Cl)cc1)C(=O)N(C)CCC[C@@]1(c2ccc(F)cc2)OCc2cc(C#N)ccc21` gave a Ki of 2200 nM (DRD2; ligand displacement; radioligand).
For `C=C1C[C@H]2C[C@@H](c3ccc(Br)cc3)OCC[C@@H](O)CC(=O)O[C@@H]([C@@H](C)O)C[C@@H]3C/C(=C\C(=O)OC)[C@H](OC(=O)CCCCCCC)[C@@](O)(O3)C(C)(C)/C=C/[C@@H](C1)O2`, the Ki was 2.2 nM (Protein kinase C delta type (PRKCD, Homo sapiens, UniProt Q05655); ligand displacement; radioligand).
With `O=c1c(O)c(-c2ccc(O)c(O)c2)oc2cc(O)ccc12` the Kd was 11000 nM (MTOR; cell-free assay; competition with immobilised ligand).
With `CSCC[C@H](NC(=O)[C@H](CC(C)C)NC(=O)[C@H](Cc1cnc[nH]1)NC(=O)CNC(=O)[C@@H](NC(=O)[C@H](C)NC(=O)[C@H](Cc1c[nH]c2ccccc12)NC(=O)[C@H](CCC(N)=O)NC(=O)[C@H](CC(N)=O)NC(=O)CNC(=O)[C@H](CC(C)C)NC(=O)[C@H](CCCN=C(N)N)NC(=O)[C@H](CCC(N)=O)NC(=O)[C@@H]1CCC(=O)N1)C(C)C)C(N)=O` the EC50 was greater than 10000 nM (Bombesin receptor subtype-3 (Brs3, Rattus norvegicus, UniProt Q8K418); calcium signal; agonist; fluorescence).
`Cl.Cl.N.N.N.N.N.N.N.N.[N-3].[Ru+4].[Ru+4]` has an IC50 of 8.6 nM (Calcium uniporter protein, mitochondrial (MCU, Homo sapiens, UniProt Q8NE86); transporter uptake; inhibitor).
For `Nc1ncc(-c2nc(N3CCOCC3)nc(N3CCOCC3)n2)c(C(F)F)n1`, the Kd was 21.5 nM (MTOR; binding; competition with immobilised ligand).
For `CC/C=C\C/C=C\C/C=C\CCCCCCCC(=O)O`, the Ki was 620 nM (Liver carboxylesterase (Sus scrofa, UniProt Q29550); enzyme activity; inhibitor; HPLC).
For `CC[C@H](C)[C@H](NC(=O)[C@@H](N)CCCNC(=N)N)C(=O)N[C@H](C(=O)N1CCC[C@H]1C(=O)N[C@@H](C)C(N)=O)C(C)C`, the Kd was 800 nM (Sequestosome-1 (SQSTM1, Homo sapiens, UniProt Q13501); binding; MST; pH 7).
`CC(C)C[C@H](NC(=O)[C@H](Cc1ccccc1)NC(=O)[C@H](Cc1ccc(O)cc1)NC(=O)CNC(=O)[C@H](CCCCN)NC(=O)[C@H](CO)NC(=O)[C@H](CCC(N)=O)NC(=O)CNC(=O)[C@@H](NC(=O)[C@H](CO)NC(=O)[C@@H]1CCCN1C(=O)[C@H](CO)NC(=O)[C@H](CCC(N)=O)NC(=O)[C@H](Cc1ccc(O)cc1)NC(=O)[C@H](CCC(=O)O)NC(=O)[C@H](C)NC(=O)[C@H](CCCCN)NC(=O)[C@@H](N)Cc1ccccc1)C(C)C)C(=O)N[C@@H](Cc1ccccc1)C(=O)N[C@@H](CCCNC(=N)N)C(=O)N1CCC[C@H]1C(=O)N[C@@H](CCCNC(=N)N)C(=O)N[C@@H](CC(N)=O)C(N)=O` gave an EC50 of 0.794 nM (Neuromedin-U receptor 2 (Mus musculus, UniProt Q8BZ39); inositol phosphate; agonist).
